Measured values from ChEMBL document CHEMBL4152188, “Design, synthesis and biological evaluation of C(4) substituted monobactams as antibacterial agents against multidrug-resistant Gram-negative bacteria” (Eur J Med Chem, 2018).
Values after ≈ are worked out from the molar mass of the structure shown.

How the values were obtained:
Type in all cases: functional
Escherichia coli [1] = assay: Antibacterial activity against extended-spectrum beta-lactamase producing Escherichia coli isolate 212648 after 18 hrs by CLSI broth microdilution method; conditions: isolate 212648, 18 h
Escherichia coli [2] = assay: Selectivity index, ratio of MIC for against extended-spectrum beta-lactamase producing Escherichia coli isolate 208687 to MIC for extended-spectrum beta-lactamase producing Escherichia coli isolate 208687 in presence of BPL
Escherichia coli [3] = assay: Antibacterial activity against Escherichia coli isolate 210737 after 18 hrs by CLSI broth microdilution method; conditions: isolate 210737, 18 h
Escherichia coli [4] = assay: Antibacterial activity against extended-spectrum beta-lactamase producing Escherichia coli isolate 208687 after 18 hrs by CLSI broth microdilution method; conditions: isolate 208687, 18 h
Escherichia coli [5] = assay: Antibacterial activity against extended-spectrum beta-lactamase producing Escherichia coli isolate 208687 after 18 hrs in presence of BPL by CLSI broth microdilution method; conditions: isolate 208687, 18 h
Procedure, shortened: (§1)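 CLSI broth microdilution against clinical isolates (ESBL E. coli, KPC-2 MDR K. pneumoniae, IMP-4 MDR P. aeruginosa; five per species). Iron limitation: Mueller-Hinton broth supplemented with 16 mg/liter 2,2'-bipyridyl to complex iron and induce iron uptake systems. Read-out: MIC.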

Escherichia coli [6] = assay: Antibacterial activity against Escherichia coli isolate 210737 after 18 hrs in presence of BPL by CLSI broth microdilution method; conditions: isolate 210737, 18 h; procedure, shortened: as §1
Escherichia coli [7] = assay: Selectivity index, ratio of MIC for against Escherichia coli isolate 210737 to MIC for Escherichia coli isolate 210737 in presence of BPL
Escherichia coli [8] = assay: Antibacterial activity against extended-spectrum beta-lactamase producing Escherichia coli isolate 212648 after 18 hrs in presence of BPL by CLSI broth microdilution method; conditions: isolate 212648, 18 h; procedure, shortened: as §1
Escherichia coli [9] = assay: Selectivity index, ratio of MIC for against extended-spectrum beta-lactamase producing Escherichia coli isolate 212648 to MIC for extended-spectrum beta-lactamase producing Escherichia coli isolate 212648 in presence of BPL
Escherichia coli [10] = assay: Antibacterial activity against extended-spectrum beta-lactamase producing Escherichia coli isolate 209285 after 18 hrs by CLSI broth microdilution method; conditions: isolate 209285, 18 h
Escherichia coli [11] = assay: Antibacterial activity against extended-spectrum beta-lactamase producing Escherichia coli isolate 209285 after 18 hrs in presence of BPL by CLSI broth microdilution method; conditions: isolate 209285, 18 h; procedure, shortened: as §1
Escherichia coli [12] = assay: Selectivity index, ratio of MIC for against extended-spectrum beta-lactamase producing Escherichia coli isolate 209285 to MIC for extended-spectrum beta-lactamase producing Escherichia coli isolate 209285 in presence of BPL
Escherichia coli [13] = assay: Antibacterial activity against extended-spectrum beta-lactamase producing Escherichia coli isolate 106342 after 18 hrs by CLSI broth microdilution method; conditions: isolate 106342, 18 h
Escherichia coli [14] = assay: Antibacterial activity against extended-spectrum beta-lactamase producing Escherichia coli isolate 106342 after 18 hrs in presence of BPL by CLSI broth microdilution method; conditions: isolate 106342, 18 h; procedure, shortened: as §1
Escherichia coli [15] = assay: Selectivity index, ratio of MIC for against extended-spectrum beta-lactamase producing Escherichia coli isolate 106342 to MIC for extended-spectrum beta-lactamase producing Escherichia coli isolate 106342 in presence of BPL
Klebsiella pneumoniae [16] = assay: Antibacterial activity against KPC-2 producing Klebsiella pneumoniae isolate 212423 after 18 hrs by CLSI broth microdilution method; conditions: isolate 212423, 18 h
Klebsiella pneumoniae [17] = assay: Antibacterial activity against KPC-2 producing Klebsiella pneumoniae isolate 212423 after 18 hrs in presence of BPL by CLSI broth microdilution method; conditions: isolate 212423, 18 h; procedure, shortened: as §1
Klebsiella pneumoniae [18] = assay: Selectivity index, ratio of MIC for against KPC-2 producing Klebsiella pneumoniae isolate 212423 to MIC for against KPC-2 producing Klebsiella pneumoniae isolate 212423 in presence of BPL
Klebsiella pneumoniae [19] = assay: Antibacterial activity against KPC-2 producing Klebsiella pneumoniae isolate 209632 after 18 hrs by CLSI broth microdilution method; conditions: isolate 209632, 18 h
Klebsiella pneumoniae [20] = assay: Antibacterial activity against KPC-2 producing Klebsiella pneumoniae isolate 209632 after 18 hrs in presence of BPL by CLSI broth microdilution method; conditions: isolate 209632, 18 h; procedure, shortened: as §1
Klebsiella pneumoniae [21] = assay: Selectivity index, ratio of MIC for against KPC-2 producing Klebsiella pneumoniae isolate 209632 to MIC for against KPC-2 producing Klebsiella pneumoniae isolate 209632 in presence of BPL
Klebsiella pneumoniae [22] = assay: Antibacterial activity against KPC-2 producing Klebsiella pneumoniae isolate 209735 after 18 hrs by CLSI broth microdilution method; conditions: isolate 209735, 18 h
Klebsiella pneumoniae [23] = assay: Antibacterial activity against KPC-2 producing Klebsiella pneumoniae isolate 209735 after 18 hrs in presence of BPL by CLSI broth microdilution method; conditions: isolate 209735, 18 h; procedure, shortened: as §1
Klebsiella pneumoniae [24] = assay: Selectivity index, ratio of MIC for against KPC-2 producing Klebsiella pneumoniae isolate 209735 to MIC for against KPC-2 producing Klebsiella pneumoniae isolate 209735 in presence of BPL
Klebsiella pneumoniae [25] = assay: Antibacterial activity against KPC-2 producing Klebsiella pneumoniae isolate 212232 after 18 hrs by CLSI broth microdilution method; conditions: isolate 212232, 18 h
Klebsiella pneumoniae [26] = assay: Antibacterial activity against KPC-2 producing Klebsiella pneumoniae isolate 212232 after 18 hrs in presence of BPL by CLSI broth microdilution method; conditions: isolate 212232, 18 h; procedure, shortened: as §1
Klebsiella pneumoniae [27] = assay: Selectivity index, ratio of MIC for against KPC-2 producing Klebsiella pneumoniae isolate 212232 to MIC for against KPC-2 producing Klebsiella pneumoniae isolate 212232 in presence of BPL
Klebsiella pneumoniae [28] = assay: Antibacterial activity against KPC-2 producing Klebsiella pneumoniae isolate 212229 after 18 hrs by CLSI broth microdilution method; conditions: isolate 212229, 18 h
Klebsiella pneumoniae [29] = assay: Antibacterial activity against KPC-2 producing Klebsiella pneumoniae isolate 212229 after 18 hrs in presence of BPL by CLSI broth microdilution method; conditions: isolate 212229, 18 h; procedure, shortened: as §1
Klebsiella pneumoniae [30] = assay: Selectivity index, ratio of MIC for against KPC-2 producing Klebsiella pneumoniae isolate 212229 to MIC for against KPC-2 producing Klebsiella pneumoniae isolate 212229 in presence of BPL
Pseudomonas aeruginosa [31] = assay: Antibacterial activity against IMP-4 producing Pseudomonas aeruginosa isolate 212886 after 18 hrs by CLSI broth microdilution method; conditions: isolate 212886, 18 h
Pseudomonas aeruginosa [32] = assay: Antibacterial activity against IMP-4 producing Pseudomonas aeruginosa isolate 212886 after 18 hrs in presence of BPL by CLSI broth microdilution method; conditions: isolate 212886, 18 h; procedure, shortened: as §1
Pseudomonas aeruginosa [33] = assay: Antibacterial activity against IMP-4 producing Pseudomonas aeruginosa isolate 209471 after 18 hrs by CLSI broth microdilution method; conditions: isolate 209471, 18 h
Pseudomonas aeruginosa [34] = assay: Antibacterial activity against IMP-4 producing Pseudomonas aeruginosa isolate 209471 after 18 hrs in presence of BPL by CLSI broth microdilution method; conditions: isolate 209471, 18 h; procedure, shortened: as §1
Pseudomonas aeruginosa [35] = assay: Selectivity index, ratio of MIC for against IMP-4 producing Pseudomonas aeruginosa isolate 209471 to MIC for against IMP-4 producing Pseudomonas aeruginosa isolate 209471 in presence of BPL
Pseudomonas aeruginosa [36] = assay: Antibacterial activity against IMP-4 producing Pseudomonas aeruginosa isolate 208247 after 18 hrs by CLSI broth microdilution method; conditions: isolate 208247, 18 h
Pseudomonas aeruginosa [37] = assay: Antibacterial activity against IMP-4 producing Pseudomonas aeruginosa isolate 208247 after 18 hrs in presence of BPL by CLSI broth microdilution method; conditions: isolate 208247, 18 h; procedure, shortened: as §1
Pseudomonas aeruginosa [38] = assay: Antibacterial activity against IMP-4 producing Pseudomonas aeruginosa isolate 209321 after 18 hrs by CLSI broth microdilution method; conditions: isolate 209321, 18 h
Pseudomonas aeruginosa [39] = assay: Antibacterial activity against IMP-4 producing Pseudomonas aeruginosa isolate 209321 after 18 hrs in presence of BPL by CLSI broth microdilution method; conditions: isolate 209321, 18 h; procedure, shortened: as §1
Pseudomonas aeruginosa [40] = assay: Selectivity index, ratio of MIC for against IMP-4 producing Pseudomonas aeruginosa isolate 209321 to MIC for against IMP-4 producing Pseudomonas aeruginosa isolate 209321 in presence of BPL
Pseudomonas aeruginosa [41] = assay: Antibacterial activity against IMP-4 producing Pseudomonas aeruginosa isolate 207272 after 18 hrs by CLSI broth microdilution method; conditions: isolate 207272, 18 h
Pseudomonas aeruginosa [42] = assay: Antibacterial activity against IMP-4 producing Pseudomonas aeruginosa isolate 207272 after 18 hrs in presence of BPL by CLSI broth microdilution method; conditions: isolate 207272, 18 h; procedure, shortened: as §1
Pseudomonas aeruginosa [43] = assay: Selectivity index, ratio of MIC for against IMP-4 producing Pseudomonas aeruginosa isolate 207272 to MIC for against IMP-4 producing Pseudomonas aeruginosa isolate 207272 in presence of BPL

For `CC(C)C(O/N=C(\C(=O)N[C@@H]1C(=O)N(S(=O)(=O)O)[C@@H]1CN1CCNCC1)c1csc(N)n1)c1cc(=O)c(O)cn1O` (stereo partly drawn), the MIC (Escherichia coli [1]) was 2 mg/L (≈ 3.25 µM), the “Selectivity Index” value (Escherichia coli [2]) was 2 and the MIC (Escherichia coli [3]) was 1 mg/L (≈ 1.63 µM). For the same molecule, the MIC (Escherichia coli [4]) was 2 mg/L (≈ 3.25 µM), the MIC (Escherichia coli [5]) was 1 mg/L and the MIC (Escherichia coli [6]) was 1 mg/L. The “Selectivity Index” value (Escherichia coli [7]) was 1, the MIC (Escherichia coli [8]) was 0.5 mg/L and the “Selectivity Index” value (Escherichia coli [9]) was 4. For the same molecule, the MIC (Escherichia coli [10]) was 2 mg/L (≈ 3.25 µM), the MIC (Escherichia coli [11]) was 0.5 mg/L and the “Selectivity Index” value (Escherichia coli [12]) was 4. The MIC (Escherichia coli [13]) was 2 mg/L (≈ 3.25 µM), the MIC (Escherichia coli [14]) was 1 mg/L and the “Selectivity Index” value (Escherichia coli [15]) was 2. For the same molecule, the MIC (Klebsiella pneumoniae [16]) was 4 mg/L (≈ 6.51 µM), the MIC (Klebsiella pneumoniae [17]) was 2 mg/L and the “Selectivity Index” value (Klebsiella pneumoniae [18]) was 2. For the same molecule, the MIC (Klebsiella pneumoniae [19]) was over 64 mg/L, the MIC (Klebsiella pneumoniae [20]) was over 64 mg/L and the “Selectivity Index” value (Klebsiella pneumoniae [21]) was 1 - 8. The MIC (Klebsiella pneumoniae [22]) was over 64 mg/L, the MIC (Klebsiella pneumoniae [23]) was over 64 mg/L and the “Selectivity Index” value (Klebsiella pneumoniae [24]) was 1 - 8. For the same molecule, the MIC (Klebsiella pneumoniae [25]) was 4 mg/L (≈ 6.51 µM), the MIC (Klebsiella pneumoniae [26]) was 0.5 mg/L and the “Selectivity Index” value (Klebsiella pneumoniae [27]) was 8. For the same molecule, the MIC (Klebsiella pneumoniae [28]) was 2 mg/L (≈ 3.25 µM), the MIC (Klebsiella pneumoniae [29]) was 2 mg/L and the “Selectivity Index” value (Klebsiella pneumoniae [30]) was 1. It also gave an MIC (Pseudomonas aeruginosa [31]) of over 64 mg/L, an MIC (Pseudomonas aeruginosa [32]) of over 64 mg/L and an MIC (Pseudomonas aeruginosa [33]) of 64 mg/L (≈ 104 µM). The MIC (Pseudomonas aeruginosa [34]) was 64 mg/L, the “Selectivity Index” value (Pseudomonas aeruginosa [35]) was 1 and the MIC (Pseudomonas aeruginosa [36]) was over 64 mg/L. It also gave an MIC (Pseudomonas aeruginosa [37]) of over 64 mg/L, an MIC (Pseudomonas aeruginosa [38]) of 32 mg/L (≈ 52.1 µM) and an MIC (Pseudomonas aeruginosa [39]) of 32 mg/L. The “Selectivity Index” value (Pseudomonas aeruginosa [40]) was 1, the MIC (Pseudomonas aeruginosa [41]) was 64 mg/L (≈ 104 µM) and the MIC (Pseudomonas aeruginosa [42]) was 64 mg/L. The “Selectivity Index” value (Pseudomonas aeruginosa [43]) was 1.
